Active and inactive are the calls of the source. The rule behind the calls is not given here.
How the values were obtained:
Assay type in all cases: functional
[1] = system: Radical scavenging activity; experiment: Antioxidant activity assessed as DPPH radical scavenging activity at 40 uM after 30 mins
In short: (§1)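 DPPH scavenging: test sample in EtOH added to 0.1 M acetic acid buffer pH 5.5 plus 0.5 mM DPPH EtOH solution (stock); stood 30 min at room temperature; absorbance read at 517 nm, activity given as change in optical density. Standards alpha-tocopherol and L-cysteine.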

[2] = Antioxidant activity at 0.5 mM by ferric-thiocyanate method
In short: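 Linoleic acid peroxidation (ferric thiocyanate): sample (final 0.5 mM) with linoleic acid in EtOH/0.05 M phosphate buffer pH 7.0, kept dark at 40 °C for 5 days; aliquot diluted in 75% EtOH, ammonium thiocyanate and ferrous chloride in HCl added, absorbance at 500 nm read at 3 min. Control lacked compound; alpha-tocopherol and BHA standards.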

[3] = system: Radical scavenging activity; experiment: Antioxidant activity assessed as DPPH radical scavenging activity at 80 uM after 30 mins; in short: as §1
[4] = system: Radical scavenging activity; experiment: Antioxidant activity assessed as DPPH radical scavenging activity at 20 uM after 30 mins; in short: as §1
[5] = system: Radical scavenging activity; experiment: Antioxidant activity assessed as DPPH radical scavenging activity at 10 uM after 30 mins; in short: as §1

Structure (SMILES)	deltaA [1]	Activity [2]	deltaA [3]	deltaA [4]	deltaA [5]
CC(C)c1cc2c(cc1O)[C@@]1(C)CCCC(C)(C)[C@@H]1CC2	0.153	Active	0.255	0.081	–
COc1ccc(O)c(C(C)(C)C)c1.COc1ccc(O)cc1C(C)(C)C	–	Active	–	–	–
Cc1c(C)c2c(c(C)c1O)CC[C@@](C)(CCC[C@H](C)CCC[C@H](C)CCCC(C)C)O2	0.934	–	–	0.471	0.252
N[C@@H](CS)C(=O)O	0.355	–	0.754	0.161	–
